Wee1 stabilizer = Wee1 degradation inhibitors, primary screen, cell-based, HeLa, Wee1K328M-luciferase, luminescence | actives 1.2% (n = 220,000) | Wee1-like protein kinase (Homo sapiens), P30291 | reporter increase, % at 5 µM | HeLa Luc-Wee1K328M stability; 100% = proteasome inhibitor MG132 effect;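 active means activation above the mean of all tested compounds plus 3 SD, set per screening run, cut at about 8.8% in these data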;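 further: cells exposed to compound for 20 h before luminescence read; 0% = DMSO alone and 100% = MG132 at 30 µM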
L major viab = Leishmania major promastigote growth inhibition, primary screen; actives 9% (n = 200,000); Leishmania major promastigotes, resazurin fluorescence viability; inhibition, % at 10 µM;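 further: promastigotes grown with compound for 44 hours at 28 °C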
Rad51 HR inh = human RAD51 strand exchange inhibitors, primary screen, biochemical, fluorescence; DNA repair protein RAD51 homolog 1 (Homo sapiens), Q06609; hRad51 DNA strand exchange, fluorescence dequenching; inhibition, % at 10 µM; actives 0.085% (n = 200,000);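 active means inhibition above 40% at the single screening dose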;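 further: 0% = DMSO control wells and 100% = blanks with heterologous ssDNA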
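Material: hRad51 filaments on single-stranded DNA; Reagent: Donor/quencher-labelled 47-bp dsDNA substrate; Compound: 10 µM final, single point; Schedule: 37 °C 15-min filament assembly, 30-min compound preincubation, 15-min exchange; Technique: FRET fluorescence, excitation 485 nm, emission 520 nm; Benchmarks: control wells and blank wells on each plate.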
CHOP inhibitor = inhibitors of CHOP promoter induction, primary screen, cell-based, unfolded protein response, luciferase reporter | CHO-K1 CHOP-promoter luciferase, tunicamycin-induced, 15-18 h | AID 2732, 2010 | actives 3.8% (n = 220,000) | inhibition, % at 10 µM;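 active means compounds that reduced the stress-induced luciferase reporter signal by more than about 70% of percent inhibition, limit read from the data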;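 further: 0% = tunicamycin plus vehicle and 100% = wells without tunicamycin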
PKD1 inh = inhibitors of human PKD1 kinase, biochemical, fluorescence polarization. Serine/threonine-protein kinase D1 (Homo sapiens), Q15139. actives 0.056% (n = 200,000). inhibition, % (test concentration not listed). PKD1 kinase fluorescence polarization assay. AID 797, 2007
Target sequence (Q15139 whole entry, looked up): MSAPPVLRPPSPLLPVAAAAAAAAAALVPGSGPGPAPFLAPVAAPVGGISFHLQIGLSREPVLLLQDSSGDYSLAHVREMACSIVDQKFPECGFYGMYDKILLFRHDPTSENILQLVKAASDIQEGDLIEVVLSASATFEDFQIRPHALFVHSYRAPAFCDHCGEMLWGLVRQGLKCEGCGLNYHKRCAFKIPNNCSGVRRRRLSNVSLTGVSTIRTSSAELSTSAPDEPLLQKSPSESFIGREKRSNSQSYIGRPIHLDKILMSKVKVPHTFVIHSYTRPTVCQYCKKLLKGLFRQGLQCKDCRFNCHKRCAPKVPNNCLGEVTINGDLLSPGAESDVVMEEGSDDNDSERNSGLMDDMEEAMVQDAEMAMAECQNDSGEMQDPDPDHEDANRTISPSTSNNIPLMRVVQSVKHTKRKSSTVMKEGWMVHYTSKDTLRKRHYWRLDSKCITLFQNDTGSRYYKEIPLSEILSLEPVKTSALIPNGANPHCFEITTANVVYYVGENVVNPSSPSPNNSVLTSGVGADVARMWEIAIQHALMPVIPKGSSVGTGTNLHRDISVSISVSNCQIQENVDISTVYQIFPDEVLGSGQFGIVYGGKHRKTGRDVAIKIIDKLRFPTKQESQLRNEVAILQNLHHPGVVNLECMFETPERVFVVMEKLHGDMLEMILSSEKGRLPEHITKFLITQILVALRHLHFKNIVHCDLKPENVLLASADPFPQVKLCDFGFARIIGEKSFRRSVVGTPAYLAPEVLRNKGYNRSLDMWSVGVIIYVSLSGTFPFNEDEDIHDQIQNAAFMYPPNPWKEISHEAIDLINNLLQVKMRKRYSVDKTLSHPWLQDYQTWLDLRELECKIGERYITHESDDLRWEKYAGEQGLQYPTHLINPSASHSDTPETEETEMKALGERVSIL
Arbovirus inh = antivirals against arbovirus infection, primary screen, cell-based, full library, 10K replicate subset; AID 1251, 2008; arbovirus infection cell-based antiviral screen; actives 0.37% (n = 200,000); inhibition, % at 10 µM; in the data active means inhibition above about 30%
* hit, by the source's call. Rows were chosen to be rich in hits. Some 12% of all compounds tested hit in one or more screens of this group. Unless noted, no stated cut-off is given here; in the data, active means inhibition above about 50%; inactive means the rest.

What do the screens show for `COc1ccc(-c2nc3oc4cc(OC)ccc4c(=O)c3c(=O)n2Cc2ccco2)cc1`?
Wee1 stabilizer: 3; L major viab: 73*; Rad51 HR inh: -4; CHOP inhibitor: 59; PKD1 inh: -11; Arbovirus inh: 24

How did CN(C)CCNC(=O)Cc1c(C(=O)O)n(C)c2ccccc12 do in these assays?
Wee1 stabilizer: 1; L major viab: 94*; PKD1 inh: -12

What do the screens show for `Cc1ccc(OCCSc2nc3ncnc(N)c3[nH]2)cc1`?
Wee1 stabilizer: 3; L major viab: 9; Rad51 HR inh: -7; CHOP inhibitor: 22; PKD1 inh: 0; Arbovirus inh: 3

How did Cc1oc(C(C)(C)C)c(CN2CCOCC2)c1C(=O)O do in these assays?
Wee1 stabilizer: -4; L major viab: -1; Rad51 HR inh: -7; CHOP inhibitor: -5; PKD1 inh: 3; Arbovirus inh: -4

How did NNC(=O)c1sccc1OCc1ccc(F)cc1 do in these assays?
Wee1 stabilizer: 1; L major viab: -2; Rad51 HR inh: 6; CHOP inhibitor: -3; PKD1 inh: -15; Arbovirus inh: -5

What do the screens show for `COc1cc2c(cc1NC(=O)c1cccc(S(=O)(=O)N(C)C)c1)oc1ccccc12`?
Wee1 stabilizer: 1; L major viab: 17; Rad51 HR inh: 0; CHOP inhibitor: -16; PKD1 inh: 10; Arbovirus inh: -25

Results for CCc1ccc(CN(C)C(=O)CCc2nnc(CCc3cccc(OC)c3)o2)nc1 ?
Wee1 stabilizer: 4; L major viab: 100*; Rad51 HR inh: 5; CHOP inhibitor: 7; PKD1 inh: -2; Arbovirus inh: 5

What do the screens show for `CCOC(=O)c1sc2ccccc2c1OC(=O)c1ccccc1`?
Wee1 stabilizer: -1; L major viab: -8; Rad51 HR inh: -2; CHOP inhibitor: 81*; PKD1 inh: -7; Arbovirus inh: 6

What do the screens show for `COc1cccc(C=Nc2ccccc2C(=O)Nc2ccccc2)c1O`?
Wee1 stabilizer: -2; L major viab: 52*; Rad51 HR inh: -1; CHOP inhibitor: 6; PKD1 inh: -2; Arbovirus inh: -12

Results for Clc1cccc(Cl)c1-c1noc(CN2CCOCC2)n1 ?
Wee1 stabilizer: 5; Rad51 HR inh: -3; CHOP inhibitor: -15

Results for O=C(CC1C(=O)NCCN1Cc1ccoc1)NCCCn1ncc2ccccc21 (stereo unspecified) ?
Wee1 stabilizer: -3; L major viab: 0; Rad51 HR inh: 7; CHOP inhibitor: 1; PKD1 inh: -3; Arbovirus inh: 4

Results for O=C(CN(Cc1cccs1)C(=O)CNS(=O)(=O)c1ccccc1)NC1CCCC1 ?
Wee1 stabilizer: -1; L major viab: -4; Rad51 HR inh: 11; CHOP inhibitor: 13; PKD1 inh: -6; Arbovirus inh: 11

How did CC1CCCCN1CC(O)COCCC12CC3CC(CC(C3)C1)C2 (stereo unspecified) do in these assays?
Wee1 stabilizer: 2; L major viab: 94*; Rad51 HR inh: 21; CHOP inhibitor: 5; PKD1 inh: -2; Arbovirus inh: -8

How did COc1cccc(/C=N/NC(=O)c2ccccc2)c1OS(=O)(=O)c1ccccc1 do in these assays?
Wee1 stabilizer: -1; L major viab: 92*; Rad51 HR inh: 0; CHOP inhibitor: 9; PKD1 inh: -15; Arbovirus inh: -7

How did C/C(=N\Nc1ccc(Cl)c(Cl)c1)c1ccc(-n2ccnc2)cc1 do in these assays?
Wee1 stabilizer: 2; L major viab: 58*; Rad51 HR inh: 7; CHOP inhibitor: 61; PKD1 inh: -10; Arbovirus inh: -18

Results for Cc1ccc(C)c(NC(=O)Cn2nc(-c3ccccc3)nc2-c2ccccc2)c1 ?
Wee1 stabilizer: -1; L major viab: 12; Rad51 HR inh: -7; CHOP inhibitor: 87*; PKD1 inh: -14; Arbovirus inh: 0

What do the screens show for `CC(NC(=O)CNC(=O)C(Cc1ccccc1)NC(=O)OCc1ccccc1)C(N)=O` (stereo unspecified)?
Wee1 stabilizer: 0; L major viab: 2; Rad51 HR inh: 0; CHOP inhibitor: -10; PKD1 inh: -3; Arbovirus inh: 0

How did CCOC(=O)c1c(C)n(CC(O)CN(C)C)c2cc(Br)c(OC)cc12 (stereo unspecified) do in these assays?
Wee1 stabilizer: -1; L major viab: 22; Rad51 HR inh: 25; CHOP inhibitor: 0; PKD1 inh: -7; Arbovirus inh: -12

What do the screens show for `CCOC(=O)c1[nH]c(C)c(CC(C)C)c1C`?
Wee1 stabilizer: 2; L major viab: 8; Rad51 HR inh: -6; CHOP inhibitor: -3; PKD1 inh: 3; Arbovirus inh: -2

What do the screens show for `COC(=O)c1sc(-c2ccc(Cl)cc2)cc1NC(=O)c1ccccc1C(=O)O`?
Wee1 stabilizer: -1; Rad51 HR inh: 23; CHOP inhibitor: 68

Results for CSc1nc2nccc(/C=C\c3ccccc3)n2n1 ?
Wee1 stabilizer: 0; L major viab: 86*; Rad51 HR inh: -6; CHOP inhibitor: -6; PKD1 inh: -12; Arbovirus inh: -24

Results for CN(C)c1ccc(C2SCCN2C(=O)c2ccc([N+](=O)[O-])cc2)cc1 (stereo unspecified) ?
Wee1 stabilizer: 3; L major viab: -1; Rad51 HR inh: -5; CHOP inhibitor: 16; PKD1 inh: 0; Arbovirus inh: -1

What do the screens show for `CC(C)CNC(=O)c1ccccc1NC(=O)CCSc1ccccc1`?
Wee1 stabilizer: -1; L major viab: 0; Rad51 HR inh: 4; CHOP inhibitor: 33; PKD1 inh: -10; Arbovirus inh: 1

How did CCc1ccc(/C=C2\SC(=S)N(CCC(=O)N3CCN(C)CC3)C2=O)cc1 do in these assays?
Wee1 stabilizer: -1; L major viab: 99*; Rad51 HR inh: 4; CHOP inhibitor: -6; PKD1 inh: 5; Arbovirus inh: 0

Results for O=C(/C=C/c1cccs1)NC(=S)NNC(=O)c1ccccc1O ?
Wee1 stabilizer: -2; L major viab: 99*; Rad51 HR inh: 8; CHOP inhibitor: 52; PKD1 inh: 1; Arbovirus inh: -26

How did Cc1ccc(C(C)n2cc(C(=O)NCc3ccccn3)nn2)cc1 (stereo unspecified) do in these assays?
Wee1 stabilizer: -2; L major viab: -5; Rad51 HR inh: 8; CHOP inhibitor: 30; PKD1 inh: 0; Arbovirus inh: 8

Screening data: PubChem BioAssay, several laboratories
